Measured values reported in ChEMBL document CHEMBL1165950, “Design and synthesis of new potent anticancer pyrazoles with high FLT3 kinase inhibitory selectivity” (Bioorg Med Chem, 2010).

Assays:
Format in all cases: functional
TK-10 = test: Cytotoxicity against human TK10 cells assessed as cell growth at 10 uM; conditions: read-out: Activity
In short: (§1)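 NCI-60 screen: cells grown in RPMI 1640 with 5% FBS and 2 mM L-glutamine, plated at 5000–40,000 cells/well according to doubling time, and preincubated 24 h at 37 °C, 5% CO2. The single 10 µM dose (DMSO stock) was added, then incubated 48 h. Cells were TCA-fixed and stained with 0.4% SRB, read at 515 nm, and growth % calculated against time-zero and control plates.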

UACC-62 = test: Cytotoxicity against human UACC62 cells assessed as cell growth at 10 uM; conditions: read-out: Activity; in short: as §1
NCI/ADR-RES = test: Cytotoxicity against human NCI/ADR-RES cells assessed as cell growth at 10 uM; conditions: read-out: Activity; in short: as §1
M14 = test: Cytotoxicity against human M14 cells assessed as cell growth at 10 uM; conditions: read-out: Activity; in short: as §1
SR = test: Cytotoxicity against human SR cells assessed as cell growth at 10 uM; conditions: read-out: Activity; in short: as §1
SNB-75 = test: Cytotoxicity against human SNB75 cells assessed as cell growth at 10 uM; conditions: read-out: Activity; in short: as §1
OVCAR-8 = test: Cytotoxicity against human OVCAR8 cells assessed as cell growth at 10 uM; conditions: read-out: Activity; in short: as §1
DU-145 = test: Cytotoxicity against human DU145 cells assessed as cell growth at 10 uM; conditions: read-out: Activity
In short: (§2)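 Single-dose NCI-60 screen at 10 µM. Cells were grown in RPMI 1640 with 5% FBS and 2 mM L-glutamine, then treated for 48 h at 37 °C. Protein was measured by SRB staining with absorbance at 515 nm. Percentage growth was recorded, and inhibition percentage was calculated as 100 minus growth percentage.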

NCI-H226 = test: Cytotoxicity against human NCI-H226 cells assessed as cell growth at 10 uM; conditions: read-out: Activity; in short: as §1
HT-29 = test: Cytotoxicity against human HT-29 cells assessed as cell growth at 10 uM; conditions: read-out: Activity; in short: as §2
HL-60(TB) = test: Cytotoxicity against human HL-60(TB) cells assessed as cell growth at 10 uM; conditions: read-out: Activity
In short: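 NCI 60-cell panel screen at a single concentration of 10 µM. Cells are grown in RPMI 1640 with 5% FBS and 2 mM L-glutamine and read by SRB protein staining at 515 nm. Percent growth is measured relative to time-zero and untreated controls; inhibition % is 100 minus growth %.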

NCI-H522 = test: Cytotoxicity against human NCI-H522 cells assessed as cell growth at 10 uM; conditions: read-out: Activity; in short: as §1
RXF 393 = test: Cytotoxicity against human RXF393 cells assessed as cell growth at 10 uM; conditions: read-out: Activity; in short: as §1
[1] = Growth inhibition of human NCI60 cells at 10 uM after 48 hrs by sulforhodamine B assay relative to control; conditions: NCI60, 48 h, read-out: GI
In short: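 Single-dose NCI screen at 10 µM across the 60-line panel, 48 h exposure at 37 °C after a 24 h preincubation. Adherent cells were fixed with cold TCA and stained with 0.4% SRB, and absorbance was read at 515 nm. Inhibition % was taken as 100 minus growth %, and the mean across all lines was reported.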

[2] = Cytotoxicity against human Hs 578T cells assessed as cell growth at 10 uM; conditions: read-out: Activity; in short: as §2
SK-OV-3 = test: Cytotoxicity against human SKOV3 cells assessed as cell growth at 10 uM; conditions: read-out: Activity; in short: as §1
HCT-116 = test: Cytotoxicity against human HCT116 cells assessed as cell growth at 10 uM; conditions: read-out: Activity; in short: as §2
HOP-92 = test: Cytotoxicity against human HOP92 cells assessed as cell growth at 10 uM; conditions: read-out: Activity; in short: as §2
CCRF-CEM = test: Cytotoxicity against human CCRF-CEM cells assessed as cell growth at 10 uM; conditions: read-out: Activity; in short: as §2
HCT-15 = test: Cytotoxicity against human HCT15 cells assessed as cell growth at 10 uM; conditions: read-out: Activity; in short: as §2
786-0 = test: Cytotoxicity against human 786-0 cells assessed as cell growth at 10 uM; conditions: read-out: Activity; in short: as §2
[3] = Cytotoxicity against human […] cells assessed as cell growth at 10 uM; conditions: read-out: Activity; in short: as §1
SF-268 = test: Cytotoxicity against human SF268 cells assessed as cell growth at 10 uM; conditions: read-out: Activity; in short: as §1
EKVX = test: Cytotoxicity against human EKVX cells assessed as cell growth at 10 uM; conditions: read-out: Activity; in short: as §2
A549 = test: Cytotoxicity against human A549 cells assessed as cell growth at 10 uM; conditions: read-out: Activity; in short: as §2
MDA-MB-435 = test: Cytotoxicity against human MDA-MB-435 cells assessed as cell growth at 10 uM; conditions: read-out: Activity; in short: as §1
CAKI-1 = test: Cytotoxicity against human Caki1 cells assessed as cell growth at 10 uM; conditions: read-out: Activity; in short: as §2
ACHN = test: Cytotoxicity against human ACHN cells assessed as cell growth at 10 uM; conditions: read-out: Activity; in short: as §2
U-251 = test: Cytotoxicity against human U251 cells assessed as cell growth at 10 uM; conditions: read-out: Activity; in short: as §1
SF-539 = test: Cytotoxicity against human SF539 cells assessed as cell growth at 10 uM; conditions: read-out: Activity; in short: as §1
UO-31 = test: Cytotoxicity against human UO31 cells assessed as cell growth at 10 uM; conditions: read-out: Activity; in short: as §1
SF-295 = test: Cytotoxicity against human SF295 cells assessed as cell growth at 10 uM; conditions: read-out: Activity; in short: as §1
SN12C = test: Cytotoxicity against human SN12C cells assessed as cell growth at 10 uM; conditions: read-out: Activity; in short: as §1
A498 = test: Cytotoxicity against human A498 cells assessed as cell growth at 10 uM; conditions: read-out: Activity; in short: as §2
BT-549 = test: Cytotoxicity against human BT549 cells assessed as cell growth at 10 uM; conditions: read-out: Activity; in short: as §2
NCI-H460 = test: Cytotoxicity against human NCI-H460 cells assessed as cell growth at 10 uM; conditions: read-out: Activity; in short: as §1
MOLT-4 = test: Cytotoxicity against human MOLT4 cells assessed as cell growth at 10 uM; conditions: read-out: Activity; in short: as §1
SW-620 = test: Cytotoxicity against human SW620 cells assessed as cell growth at 10 uM; conditions: read-out: Activity; in short: as §1
IGROV-1 = test: Cytotoxicity against human IGROV1 cells assessed as cell growth at 10 uM; conditions: read-out: Activity; in short: as §2
T47D = test: Cytotoxicity against human T47D cells assessed as cell growth at 10 uM; conditions: read-out: Activity; in short: as §1
LOX IMVI = test: Cytotoxicity against human LOXIMVI cells assessed as cell growth at 10 uM; conditions: read-out: Activity; in short: as §1
OVCAR-4 = test: Cytotoxicity against human OVCAR4 cells assessed as cell growth at 10 uM; conditions: read-out: Activity; in short: as §1
MDA-MB-231 = test: Cytotoxicity against human MDA-MB-231 cells assessed as cell growth at 10 uM; conditions: read-out: Activity; in short: as §1
HCC 2998 = test: Cytotoxicity against human HCC2998 cells assessed as cell growth at 10 uM; conditions: read-out: Activity; in short: as §2
OVCAR-5 = test: Cytotoxicity against human OVCAR5 cells assessed as cell growth at 10 uM; conditions: read-out: Activity; in short: as §1
K562 = test: Cytotoxicity against human K562 cells assessed as cell growth at 10 uM; conditions: read-out: Activity; in short: as §2
SK-MEL-5 = test: Cytotoxicity against human SK-MEL-5 cells assessed as cell growth at 10 uM; conditions: read-out: Activity; in short: as §1
KM12 = test: Cytotoxicity against human KM12 cells assessed as cell growth at 10 uM; conditions: read-out: Activity; in short: as §1
COLO 205 = test: Cytotoxicity against human COLO205 cells assessed as cell growth at 10 uM; conditions: read-out: Activity; in short: as §2
NCI-H23 = test: Cytotoxicity against human NCI-H23 cells assessed as cell growth at 10 uM; conditions: read-out: Activity; in short: as §1
PC-3 = test: Cytotoxicity against human PC3 cells assessed as cell growth at 10 uM; conditions: read-out: Activity; in short: as §1
SK-MEL-2 = test: Cytotoxicity against human SK-MEL-2 cells assessed as cell growth at 10 uM; conditions: read-out: Activity; in short: as §1
NCI-H322M = test: Cytotoxicity against human NCI-H322M cells assessed as cell growth at 10 uM; conditions: read-out: Activity; in short: as §1
HOP-62 = test: Cytotoxicity against human HOP62 cells assessed as cell growth at 10 uM; conditions: read-out: Activity; in short: as §2
SNB-19 = test: Cytotoxicity against human SNB19 cells assessed as cell growth at 10 uM; conditions: read-out: Activity; in short: as §1
UACC-257 = test: Cytotoxicity against human UACC257 cells assessed as cell growth at 10 uM; conditions: read-out: Activity; in short: as §1
MCF7 = test: Cytotoxicity against human MCF7 cells assessed as cell growth at 10 uM; conditions: read-out: Activity; in short: as §1
OVCAR-3 = test: Cytotoxicity against human OVCAR-3 cells assessed as cell growth at 10 uM; conditions: read-out: Activity; in short: as §1
SK-MEL-28 = test: Cytotoxicity against human SK-MEL-28 cells assessed as cell growth at 10 uM; conditions: read-out: Activity; in short: as §1
Malme-3M = test: Cytotoxicity against human MALME-3M cells assessed as cell growth at 10 uM; conditions: read-out: Activity; in short: as §1
MDA-MB-468 = test: Cytotoxicity against human MDA-MB-468 cells assessed as cell growth at 10 uM; conditions: read-out: Activity; in short: as §1

SMILES: Cc1cc(O)cc(-c2nn(CC#N)cc2-c2ccnc(-c3ccccc3)c2)c1
- growth at 10 µM (TK-10): 84.2%
- growth at 10 µM (UACC-62): 59.8%
- growth at 10 µM (NCI/ADR-RES): 66.7%
- growth at 10 µM (M14): 81.3%
- growth at 10 µM (SR): 80.3%
- growth at 10 µM (SNB-75): 43.2%
- growth at 10 µM (OVCAR-8): 70.2%
- growth at 10 µM (DU-145): 103%
- growth at 10 µM (NCI-H226): 77.7%
- growth at 10 µM (HT-29): 61.9%
- growth at 10 µM (HL-60(TB)): 78.4%
- growth at 10 µM (NCI-H522): 57.2%
- growth at 10 µM (RXF 393): 151%
- inhibition of growth at 10 µM [1]: 16.4%
- growth at 10 µM [2]: 84.6%
- growth at 10 µM (SK-OV-3): 84.6%
- growth at 10 µM (HCT-116): 59.1%
- growth at 10 µM (HOP-92): 57.3%
- growth at 10 µM (CCRF-CEM): 85.8%
- growth at 10 µM (HCT-15): 54%
- growth at 10 µM (786-0): 67%
- growth at 10 µM [3]: 84.5%
- growth at 10 µM (SF-268): 99.6%
- growth at 10 µM (EKVX): 101%
- growth at 10 µM (A549): 85.5%
- growth at 10 µM (MDA-MB-435): 97.8%
- growth at 10 µM (CAKI-1): 82.4%
- growth at 10 µM (ACHN): 74.4%
- growth at 10 µM (U-251): 87.4%
- growth at 10 µM (SF-539): 83.5%
- growth at 10 µM (UO-31): 64.5%
- growth at 10 µM (SF-295): 99.2%
- growth at 10 µM (SN12C): 77.6%
- growth at 10 µM (A498): 84.3%
- growth at 10 µM (BT-549): 93.5%
- growth at 10 µM (NCI-H460): 93.3%
- growth at 10 µM (MOLT-4): 71%
- growth at 10 µM (SW-620): 87.6%
- growth at 10 µM (IGROV-1): 72%
- growth at 10 µM (T47D): 59.2%
- growth at 10 µM (LOX IMVI): 95.6%
- growth at 10 µM (OVCAR-4): 77.7%
- growth at 10 µM (MDA-MB-231): 80.7%
- growth at 10 µM (HCC 2998): 89.2%
- growth at 10 µM (OVCAR-5): 93.2%
- growth at 10 µM (K562): 71.5%
- growth at 10 µM (SK-MEL-5): 75.4%
- growth at 10 µM (KM12): 97.2%
- growth at 10 µM (COLO 205): 108%
- growth at 10 µM (NCI-H23): 93.5%
- growth at 10 µM (PC-3): 88.7%
- growth at 10 µM (SK-MEL-2): 86.1%
- growth at 10 µM (NCI-H322M): 116%
- growth at 10 µM (HOP-62): 92.7%
- growth at 10 µM (SNB-19): 87%
- growth at 10 µM (UACC-257): 95.6%
- growth at 10 µM (MCF7): 53.8%
- growth at 10 µM (OVCAR-3): 107%
- growth at 10 µM (SK-MEL-28): 85.2%
- growth at 10 µM (Malme-3M): 133%
- growth at 10 µM (MDA-MB-468): 61.8%
